RORA act = RORA (human) activation | P35398 | CHO-K1 Gal4-RORA LBD luciferase reporter, luminescence; percent increase over mock-subtracted basal signal | activation, % at 10 µM | 65,000 tested, 1.5% active;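 active = activation above the mean of all tested compounds plus 3 SD, cut at about 49% in these data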;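 note: 0% = DMSO-treated RORA cells and 100% = added signal equal to DMSO minus mock-transfected cells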
Cdc25B block = inhibitors of human Cdc25B phosphatase; recombinant Cdc25B, OMFP fluorescence Ex485/Em525; AID 368; P30305; 65,000 tested, 0.1% active; inhibition, %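 (compounds tested at 10 µM final in the well)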; in the data active = inhibition above about 50%
SF1 activator = SF-1 (human) activation | Q13285 | CHO-K1 Gal4-SF-1 LBD luciferase reporter; % increase over DMSO SF-1-specific signal | activation, % at 10 µM | 65,000 tested, 1.9% active;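 active = activation above the mean activation of all tested compounds plus 3 SD, cut at about 50% in these data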
Target sequence (Q13285 whole entry, looked up, the tested form may be a part): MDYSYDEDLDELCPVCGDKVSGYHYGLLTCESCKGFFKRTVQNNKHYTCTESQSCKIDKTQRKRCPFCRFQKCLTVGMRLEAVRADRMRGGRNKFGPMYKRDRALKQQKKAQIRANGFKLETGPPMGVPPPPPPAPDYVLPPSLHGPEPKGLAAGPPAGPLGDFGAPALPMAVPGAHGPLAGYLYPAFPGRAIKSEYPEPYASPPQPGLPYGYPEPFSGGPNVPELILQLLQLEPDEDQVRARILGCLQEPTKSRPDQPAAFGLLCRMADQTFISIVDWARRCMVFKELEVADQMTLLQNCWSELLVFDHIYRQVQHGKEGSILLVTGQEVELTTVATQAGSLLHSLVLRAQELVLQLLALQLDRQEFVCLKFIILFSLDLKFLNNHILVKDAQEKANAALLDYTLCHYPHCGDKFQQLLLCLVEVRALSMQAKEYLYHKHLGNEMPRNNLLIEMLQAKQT
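Assay system – CHO-K1 cells with Gal4–hSF-1 LBD chimera plus Gal4-driven luciferase · Quantity – 4,000 cells per well · Times – compound added 1 h post-seeding, 20 h exposure at 37 °C, 5% CO2 · Measured by – luciferase light emission · Benchmarks – DMSO and mock-transfected background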
JNK3 inh = blocks human JNK3 kinase activity; purified JNK3 kinase activity, HTS; inhibition, % at 8 µM; 60,000 tested, 0.61% active; in the data active = inhibition above about 17%;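 note: 0% = DMSO and 100% = reference inhibitor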
MKP-1 inh = human dual specificity phosphatase 1 inhibition | P28562 | recombinant MKP-1, OMFP hydrolysis fluorescence | inhibition, %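 (compounds tested at a single concentration somewhere between 10 and 100 µM)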 | 65,000 tested, 0.15% active | AID 374;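 active = inhibition above about 50%, limit read from the data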;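 note: 0% = DMSO max control wells and 100% = wells with enzyme stopped by NaOH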
Hsp90 block = displaces geldanamycin probe from tumor Hsp90; P07900; NCI-N417 lysate Hsp90, Cy3B-geldanamycin FP displacement; inhibition, % at 30 µM; 64,000 tested, 0.35% active; AID 429;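 active = inhibition above 50%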;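 note: 0% = tracer plus lysate wells and 100% = tracer alone without lysate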
* = called active by the depositor; . = no result given. An excerpt weighted towards active compounds, which were near 3.4% of everything screened.

SMILES	RORA act	Cdc25B block	SF1 activator	JNK3 inh	MKP-1 inh	Hsp90 block
CCc1nnc(NC2=NCCC2)s1	11	-6	-2	3	38	-2
O=C(CCN1C(=O)c2ccccc2C1=O)Nc1ccc(-c2nc3ccccc3o2)cc1	50*	-5	53*	5	33	-12
O=C(NCCN1CCOCC1)NC1(C(F)(F)F)Oc2ccc(Cl)cc2O1 (configuration not stated)	-18	9	-29	3	-3	65*
O=C(Nc1ccc2c(c1)ncn2-c1ccccc1)c1ccco1	52*	-12	28	-5	2	-4
CCOC(=O)CC1=CC(C)(CC(=O)OCC)C(C#N)(C#N)C(N)=C1C#N (configuration not stated)	-21	-4	-18	-5	3	-3
CCOC(=O)Cc1nnc2c(Nc3ccc(Cl)cc3)nc3nonc3n12	-12	-1	16	-2	5	-6
Cc1ccc(N2CCN(C(=O)c3ccccc3)CC2)c(C)c1	-18	-9	-9	-4	-2	-3
CCOc1ccc(C(C)=O)cc1COc1ccc(-n2cnnn2)cc1	2	-7	-11	-3	-3	0
Cc1nnc(NC(=O)C2COc3ccccc3O2)s1 (configuration not stated)	18	-10	52*	7	0	-2
Fc1ccc(-c2nnc(-c3ccc(Cl)cc3)o2)cc1	56*	-6	38	4	5	0
C#CCn1c(=NC(=O)c2cccs2)sc2cccc(OC)c21	79*	-3	76*	4	-2	1
NC(=O)c1sc2nccc(Nc3ccccc3)c2c1N	-28	-4	16	10	0	-5
O=C(O)CCC(=O)N1CCc2cc(S(=O)(=O)N3CCC(Cc4ccccc4)CC3)ccc21	2	1	8	1	42	-2
O=S(=O)(Nc1nc2ccccc2nc1Nc1ccc2c(c1)OCCO2)c1cccs1	24	14	25	0	35	39
Cc1c(C(=O)N2CCN(c3ccc(F)cc3)CC2)sc2nc(-c3ccccc3)cn12	18	-22	2	3	23	-1
COc1ncnc2sc(-c3ccccc3)cc12	28	-8	51*	-2	-11	0
CCC(=O)N/C(N)=N/c1nc(C)c2cc(OC)ccc2n1	69*	-5	44	-1	1	0
CCOc1ccc2nc(-c3ccccc3)[nH]c2c1	67*	5	27	-2	-23	-1
N#Cc1cc2ccccc2nc1SCc1ccccn1	71*	-8	67*	-10	3	-5
O=C(Nc1cccc(F)c1)Nc1ccccn1	61*	-17	62*	.	11	.
Cc1cccc(-n2c(SCc3cc(=O)n4ccsc4n3)nc3ccccc32)c1	9	6	10	-7	15	-28
COc1cc2c(cc1OC)C(C)N(C(=O)C1COc3ccccc3O1)CC2 (configuration not stated)	2	0	-7	1	2	1
CC(C)c1ccc2oc(-c3ccc(NC(=O)c4ncn[nH]4)cc3)nc2c1	33	-2	66*	7	-1	-4
COc1cc(C2NC(=O)NC(C)=C2C(=O)OC2CCCC(C)C2)ccc1O (configuration not stated)	16	-3	6	36*	10	3
COCCNC(=O)c1cc(-c2cccs2)on1	145*	-3	48	-8	3	0
SMILES	RORA act	Cdc25B block	SF1 activator	JNK3 inh	MKP-1 inh	Hsp90 block
CCOc1ccc(S(=O)(=O)N2CCc3ccccc3C2)cc1	-4	-6	2	-10	11	0
CC(=O)COc1ccc2c3c(c(=O)oc2c1C)CCCCC3	26	2	54*	3	1	0
CC(C)NC(=O)Cn1nnc(-c2cccc(NC(=O)c3ccccc3F)c2)n1	18	-12	16	5	1	-1
CC(C)N1CC(O)=C(c2nc3ccccc3[nH]2)C1=N	50*	-15	30	-15	-2	-2
C=C(C)COc1ccc(-c2nc(N)ncc2Oc2ccccc2OCC)c(O)c1	15	-7	0	-3	11	0
Cc1c(C(=O)NCc2ccoc2)oc2ccc3c(c12)C(=O)CC(C)(C)O3	71*	0	73*	-3	-4	-3
CCn1c(C(C)NC(C)=O)nc2ccccc21 (configuration not stated)	-16	-30	11	31*	6	-7
N#C/C(=C(/O)COC(=O)Cc1c[nH]c2ccccc12)c1nc2ccccc2[nH]1	5	10	22	3	29	-12
COC(=O)c1ccc(-c2nc3ccc(C)cc3o2)cc1	68*	2	46	-4	2	-1
CCOC(=O)c1[nH]c2ccc(OC)cc2c1C	28	-25	59*	11	-3	1
O=C(Nc1ccc(N2CCOCC2)c(Cl)c1)C1CCCCC1	49*	-9	47	4	4	1
Cc1cc(C(=O)CSc2nc3ccccc3[nH]2)c(C)n1C	59*	1	61*	5	-9	-2
CC(=O)c1c(C)[nH]c(C(=O)NCCc2cccc(C)c2)c1C	17	-12	71*	-2	0	-3
O=S(=O)(c1ccccc1)N1CCN(c2ncnc3sc(-c4ccccc4)cc23)CC1	15	-15	-16	5	5	-2
COc1ccc2nc(NC(=O)Cc3ccc(OC)c(S(=O)(=O)N4CCOCC4)c3)sc2c1	33	1	36	29*	35	-3
O=C(CCCCCn1c(SCc2ccncc2)nc2ccccc2c1=O)NCc1ccco1	-9	-22	8	18*	25	-9
CC(=O)C(C)Oc1ccc2c3c(c(=O)oc2c1C)CCCC3 (configuration not stated)	60*	3	7	-2	14	-4
c1cnc(N2CCN(c3ncnc4c3oc3ccccc34)CC2)nc1	-10	-9	-13	-3	-35	-4
O=C(CCSc1ccccc1)N1CCOCC1	32	-7	52*	-5	6	1
CN(C(=O)c1ccco1)c1nnc(C23CC4CC(CC(C4)C2)C3)s1	61*	0	76*	-4	-10	3
c1ccc2c3c([nH]c2c1)-c1[nH]ncc1CC3	-10	2	22	54*	-4	1
CCN1CCCC1CN(Cc1cc2cc(OC)ccc2[nH]c1=O)C(=O)NCc1ccccc1 (configuration not stated)	11	4	2	8	-7	1
CCN(CC)C(=O)c1sc2nc(-c3ccc(OC)cc3)cn2c1C	98*	-12	80*	2	20	-1
COC(=O)c1ccc(CSc2ccc3nnc(-c4cccnc4)n3n2)o1	-18	7	-2	2	17	-2

High-throughput results from PubChem BioAssay.
